In ChEMBL document CHEMBL3751707, “Silicon Incorporated Morpholine Antifungals: Design, Synthesis, and Biological Evaluation” (ACS Med Chem Lett, 2015):
Values after ≈ are worked out from the molar mass of the structure shown.

Experiments:
[1] = tested on: Nakaseomyces glabratus; test: Antifungal activity against Candida glabrata NCYC 388 after 72 hrs by broth microdilution method; assay type: functional; settings: NCYC 388, 72 h
Summary of the method: (§1)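 CLSI broth microdilution against yeasts (M27-A3) and filamentous fungi (M38-A2). Read-outs: IC50 (concentration giving 50% growth inhibition), MIC, and MFC (minimum fungicidal concentration), all in μg/mL. Assay done twice in triplicate.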

[2] = tested on: Candida albicans; test: Antifungal activity against Candida albicans ATCC 24433 after 72 hrs by broth microdilution method; assay type: functional; settings: ATCC 24433, 72 h; summary of the method: as §1
[3] = tested on: Candida albicans; test: Antifungal activity against Candida albicans ATCC 10231 after 72 hrs by broth microdilution method; assay type: functional; settings: ATCC 10231, 72 h; summary of the method: as §1
[4] = tested on: Cryptococcus neoformans; test: Antifungal activity against Cryptococcus neoformans ATCC 34664 after 72 hrs by broth microdilution method; assay type: functional; settings: ATCC 34664, 72 h; summary of the method: as §1
[5] = Toxicity in human RBC assessed as hemolysis upto 128 ug/ml; assay type: cell-based; settings: erythrocyte
[6] = tested on: Candida tropicalis; test: Antifungal activity against Candida tropicalis ATCC 750 after 24 to 36 hrs by broth microdilution method; assay type: functional, organism-based; summary of the method: as §1
[7] = tested on: Nakaseomyces glabratus; test: Antifungal activity against Candida glabrata NCYC 388 after 24 to 36 hrs by broth microdilution method; assay type: functional, organism-based; summary of the method: as §1
[8] = tested on: Candida albicans; test: Antifungal activity against Candida albicans ATCC 10231 after 24 to 36 hrs by broth microdilution method; assay type: functional, organism-based; summary of the method: as §1
[9] = tested on: Aspergillus niger; test: Antifungal activity against Aspergillus niger ATCC 10578 after 72 hrs by broth microdilution method; assay type: functional; settings: ATCC 10578, 72 h; summary of the method: as §1
[10] = tested on: Cryptococcus neoformans; test: Antifungal activity against Cryptococcus neoformans ATCC 34664 after 24 to 36 hrs by broth microdilution method; assay type: functional, organism-based; summary of the method: as §1
[11] = Toxicity in human RBC assessed as partial hemolysis at 256 ug/ml; assay type: cell-based; settings: erythrocyte
[12] = tested on: Aspergillus niger; test: Antifungal activity against Aspergillus niger ATCC 10578 after 48 hrs by broth microdilution method; assay type: functional, organism-based; settings: ATCC 10578, 48 h; summary of the method: as §1
[13] = tested on: Candida albicans; test: Antifungal activity against Candida albicans ATCC 24433 after 24 to 36 hrs by broth microdilution method; assay type: functional, organism-based; summary of the method: as §1
[14] = tested on: Candida tropicalis; test: Antifungal activity against Candida tropicalis ATCC 750 after 72 hrs by broth microdilution method; assay type: functional; settings: ATCC 750, 72 h; summary of the method: as §1
[15] = tested on: HEK293; test: Cytotoxicity against HEK293 cells after 24 hrs by MTT assay; assay type: cell-based; settings: Homo sapiens, HEK293, 24 h
[16] = tested on: Candida albicans; test: Effect on sterol profile of Candida albicans ATCC 24433 assessed as cholesta-8,24-dien-3-ol,4-methyl-(3a',4a') level at 0.125 ug/ml for 24 hrs by spectrophotometry (reference value: 7.19 +/- 0.65 %); assay type: functional
Summary of the method: (§2)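 C. albicans ATCC 24433 grown with subinhibitory (<MIC) compound concentrations. Cellular sterols extracted. Sterol content read spectrophotometrically by scan at 230–300 nm, and individual intermediates quantified by GC–MS. Values are average % of total sterols from two experiments, with standard error of the mean.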

[17] = tested on: Candida albicans; test: Effect on sterol profile of Candida albicans ATCC 24433 assessed as cholesta-8,24-dien-3-ol,4-methyl-(3a',4a') level at 0.25 ug/ml for 24 hrs by spectrophotometry (reference value: 7.19 +/- 0.65 %); assay type: functional; settings: in the assay text read “by GC-MS” for “by spectrophotometry”; summary of the method: as §2
[18] = tested on: Candida albicans; test: Effect on sterol profile of Candida albicans ATCC 24433 assessed as cholesta-5,24-dien-3-ol level at 0.25 ug/ml for 24 hrs by spectrophotometry (reference value: 3.58 +/- 0.52 %); assay type: functional; settings: in the assay text read “by GC-MS” for “by spectrophotometry”; summary of the method: as §2
[19] = tested on: Candida albicans; test: Effect on sterol profile of Candida albicans ATCC 24433 assessed as ergosterol level at 0.25 ug/ml for 24 hrs by spectrophotometry (reference value: 73.34 +/- 2.53 %); assay type: functional; settings: in the assay text read “by GC-MS” for “by spectrophotometry”; summary of the method: as §2
[20] = Toxicity in human RBC assessed as hemolysis at 512 ug/ml; assay type: cell-based, Erythrocyte; settings: red blood cells, read-out: Activity
[21] = tested on: Candida albicans; test: Effect on sterol profile of Candida albicans ATCC 24433 assessed as cholesta-5,24-dien-3-ol level at 0.125 ug/ml for 24 hrs by spectrophotometry (reference value: 3.58 +/- 0.52 %); assay type: functional; summary of the method: as §2
[22] = tested on: Candida albicans; test: Effect on sterol profile of Candida albicans ATCC 24433 assessed as ergosterol level at 0.125 ug/ml for 24 hrs by spectrophotometry; assay type: functional; settings: in the assay text read “ergostenol level” for “ergosterol level”; summary of the method: as §2
[23] = Metabolic stability in human liver microsomes after 30 mins by LC-MS/MS analysis; assay type: ADME; settings: read-out: Stability
Summary of the method: (§3)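 Test compounds were incubated 30 min with liver microsomes (human or mouse, per line), and values are reported as % metabolic stability after 30 min.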

[24] = tested on: Candida albicans; test: Effect on sterol profile of Candida albicans ATCC 24433 assessed as squalene level at 0.25 ug/ml for 24 hrs by spectrophotometry (reference value: 7.17 +/- 0.35 %); assay type: functional; summary of the method: as §2
[25] = Metabolic stability in mouse liver microsomes after 30 mins by LC-MS/MS analysis; assay type: ADME; settings: read-out: Stability; summary of the method: as §3
[26] = tested on: Candida albicans; test: Effect on sterol profile of Candida albicans ATCC 24433 assessed as lichesterol level at 0.125 ug/ml for 24 hrs by spectrophotometry; assay type: functional; summary of the method: as §2
[27] = tested on: Candida albicans; test: Effect on sterol profile of Candida albicans ATCC 24433 assessed as ignosterol level at 0.25 ug/ml for 24 hrs by spectrophotometry; assay type: functional; settings: in the assay text read “by GC-MS” for “by spectrophotometry”; summary of the method: as §2
[28] = tested on: Candida albicans; test: Effect on sterol profile of Candida albicans ATCC 24433 assessed as ignosterol level at 0.125 ug/ml for 24 hrs by spectrophotometry; assay type: functional; summary of the method: as §2
[29] = tested on: Candida albicans; test: Effect on sterol profile of Candida albicans ATCC 24433 assessed as squalene level at 0.125 ug/ml for 24 hrs by spectrophotometry (reference value: 7.17 +/- 0.35 %); assay type: functional; summary of the method: as §2
[30] = tested on: Candida albicans; test: Effect on sterol profile of Candida albicans ATCC 24433 assessed as ergosterol level at 0.25 ug/ml for 24 hrs by spectrophotometry; assay type: functional; settings: in the assay text read “ergostenol level” for “ergosterol level”; summary of the method: as §2
[31] = tested on: Candida albicans; test: Effect on sterol profile of Candida albicans ATCC 24433 assessed as ergosterol level at 0.125 ug/ml for 24 hrs by spectrophotometry (reference value: 73.34 +/- 2.53 %); assay type: functional; summary of the method: as §2
[32] = tested on: Candida albicans; test: Effect on sterol profile of Candida albicans ATCC 24433 assessed as lichesterol level at 0.25 ug/ml for 24 hrs by spectrophotometry; assay type: functional; settings: in the assay text read “by GC-MS” for “by spectrophotometry”; summary of the method: as §2
[33] = tested on: Candida albicans; test: Effect on sterol profile of Candida albicans ATCC 24433 assessed as ergosta-7,22-dien-3-ol,(3a'22E) level at 0.125 ug/ml for 24 hrs by spectrophotometry; assay type: functional; summary of the method: as §2
[34] = tested on: Candida albicans; test: Effect on sterol profile of Candida albicans ATCC 24433 assessed as ergosta-7,22-dien-3-ol,(3a'22E) level at 0.25 ug/ml for 24 hrs by spectrophotometry; assay type: functional; settings: in the assay text read “by GC-MS” for “by spectrophotometry”; summary of the method: as §2

| SMILES | MFC [1] | MFC [2] | MFC [3] | MFC [4] | Activity [5] | IC50 [6] | MIC [6] | IC50 [7] | MIC [7] | IC50 [8] | MIC [8] | MFC [9] | IC50 [10] | MIC [10] | IC50 [12] | MIC [12] | IC50 [13] | MIC [13] | MFC [14] | Activity [16] | other results |
| --- | --- | --- | --- | --- | --- | --- | --- | --- | --- | --- | --- | --- | --- | --- | --- | --- | --- | --- | --- | --- | --- |
| CNC1CCN(CC(C)Cc2ccc([Si](C)(C)C)cc2)CC1 (centres undefined) | 4 µg/mL (≈ 12.6 µM) | 8 µg/mL (≈ 25.1 µM) | 2 µg/mL (≈ 6.28 µM) | 8 µg/mL (≈ 25.1 µM) | Non-toxic | 5.87 µg/mL (≈ 18.4 µM) | 16 µg/mL (≈ 50.2 µM) | 1.63 µg/mL (≈ 5.12 µM) | 2 µg/mL (≈ 6.28 µM) | 1 µg/mL (≈ 3.14 µM) | 2 µg/mL (≈ 6.28 µM) | 64 µg/mL (≈ 201 µM) | 3.77 µg/mL (≈ 11.8 µM) | 8 µg/mL (≈ 25.1 µM) | 1.25 µg/mL (≈ 3.92 µM) | 2 µg/mL (≈ 6.28 µM) | 1.55 µg/mL (≈ 4.87 µM) | 4 µg/mL (≈ 12.6 µM) | 16 µg/mL (≈ 50.2 µM) |  | Activity [11]: Toxic; IC50 [15]: 9.81 µg/mL (≈ 30.8 µM) |
| CC(Cc1ccc([Si](C)(C)C)cc1)CN1C[C@@H](C)O[C@@H](C)C1 (some centres undefined) | 2 µg/mL (≈ 6.26 µM) | 0.5 µg/mL (≈ 1.56 µM) | 1 µg/mL (≈ 3.13 µM) | 2 µg/mL (≈ 6.26 µM) | Non-toxic | 0.164 µg/mL (≈ 0.513 µM) | 0.5 µg/mL (≈ 1.56 µM) | 0.017 µg/mL (≈ 0.0532 µM) | 0.125 µg/mL (≈ 0.391 µM) | 0.25 µg/mL (≈ 0.782 µM) | 0.5 µg/mL (≈ 1.56 µM) | 256 µg/mL (≈ 801 µM) | 0.079 µg/mL (≈ 0.247 µM) | 0.125 µg/mL (≈ 0.391 µM) | 0.5 µg/mL (≈ 1.56 µM) | 2 µg/mL (≈ 6.26 µM) | 0.043 µg/mL (≈ 0.135 µM) | 0.125 µg/mL (≈ 0.391 µM) | 64 µg/mL (≈ 200 µM) | 5.36% | Activity [17]: 27.78%; Activity [18]: 0.87%; Activity [19]: 11.12%; hemolysis at 512 ug/ml [20]: 7%; Activity [21]: 15.34%; Activity [22]: 5.19%; remaining at 0.5 h [23]: 27.3%; Activity [24]: 13.82%; remaining at 0.5 h [25]: 6.2%; Activity [26]: 29.84%; Activity [27]: 42.29%; Activity [28]: 7.23%; Activity [29]: 21.52%; Activity [30]: 4.12%; Activity [31]: 15.52% |
| CCC(C)(C)c1ccc(CC(C)CN2C[C@@H](C)O[C@@H](C)C2)cc1 (some centres undefined) [AMOROLFINE] | 32 µg/mL (≈ 101 µM) | 8 µg/mL (≈ 25.2 µM) | 32 µg/mL (≈ 101 µM) | 64 µg/mL (≈ 202 µM) | Non-toxic | 0.173 µg/mL (≈ 0.545 µM) | 0.5 µg/mL (≈ 1.57 µM) | 0.038 µg/mL (≈ 0.12 µM) | 0.125 µg/mL (≈ 0.394 µM) | 0.1 µg/mL (≈ 0.315 µM) | 0.25 µg/mL (≈ 0.787 µM) | > 256 µg/mL | 0.031 µg/mL (≈ 0.0976 µM) | 0.125 µg/mL (≈ 0.394 µM) | 0.125 µg/mL (≈ 0.394 µM) | 0.5 µg/mL (≈ 1.57 µM) | 0.028 µg/mL (≈ 0.0882 µM) | 1 µg/mL (≈ 3.15 µM) | > 256 µg/mL | 12.26% | Activity [32]: 32.13%; Activity [17]: 12.03%; Activity [19]: 6.13%; Activity [21]: 0.44%; Activity [22]: 11.56%; Activity [24]: 17.08%; Activity [26]: 8.26%; Activity [33]: 15.28%; Activity [27]: 11.11%; Activity [34]: 15.81%; Activity [29]: 22.04%; Activity [30]: 5.71%; Activity [31]: 30.16% |
